For this assay, the system named is Mycobacterium tuberculosis. Kind of assay: Antimycobacterial activity against multidrug resistant Mycobacterium tuberculosis by agar dilution method. The format is functional. Put shortly: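 Agar dilution MIC on Middlebrook 7H11 agar with OADC, following the NCCLS-recommended approach, run in duplicate. The MDR clinical isolate was resistant to isoniazid, rifampicin, ethambutol and ofloxacin.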
On the technique in general: In agar dilution, organisms are placed on agar that contains the substance at set levels.

In brackets after ≈: the same amount, converted by molar mass.

One may read the MIC as the lowest concentration that inhibits growth of the organism. A higher MIC goes with a need for much substance. Regarding `COc1c(N2CCN(Cc3ccc4c(c3)OCO4)CC2)c(F)c([N+](=O)[O-])c2c(=O)c(C(=O)O)cn(C3CC3)c12`, the minimal inhibitory concentration (MIC) was determined as 0.35 µM (≈ 0.189 µg/mL).
`COc1ccc(CC2C3=C(CCCC3)CCN2c2c(F)c(N)c3c(=O)c(C(=O)O)cn(C4CC4)c3c2OC)cc1` (centres undefined) returned an MIC of 2.85 µM (≈ 1.56 µg/mL).
`COc1c(N2CCN(C(=O)C3COc4ccccc4O3)CC2)c(F)c([N+](=O)[O-])c2c(=O)c(C(=O)O)cn(C3CC3)c12` (centres undefined) showed an MIC of 2.74 µM (≈ 1.56 µg/mL).
The value for `COc1c(N2CCSCC2)c(F)cc2c(=O)c(C(=O)O)cn(C3CC3)c12` was 2.06 µM (≈ 0.78 µg/mL).
The value for `COc1c(N2CCN(Cc3ccc4c(c3)OCO4)CC2)c(F)cc2c(=O)c(C(=O)O)cn(C3CC3)c12` was 1.57 µM (≈ 0.778 µg/mL); that for `COc1c(N2COCC2(C)C)c(F)cc2c(=O)c(C(=O)O)cn(C3CC3)c12` was 2.07 µM (≈ 0.779 µg/mL).
As for `COc1c(N2CC(C)OC(C)C2)c(F)cc2c(=O)c(C(=O)O)cn(C3CC3)c12` (centres undefined), the figure is 3.99 µM (≈ 1.56 µg/mL); as for `COc1c(N2CC(C)OC(C)C2)c(F)c([N+](=O)[O-])c2c(=O)c(C(=O)O)cn(C3CC3)c12` (centres undefined), 1.79 µM (≈ 0.779 µg/mL).
In the case of `COc1ccc(CC2C3=C(CCCC3)CCN2c2c(F)cc3c(=O)c(C(=O)O)cn(C4CC4)c3c2OC)cc1` (centres undefined), the MIC was 1.46 µM (≈ 0.778 µg/mL).
Consider `COc1c(N2CCc3ccccc3C2C(=O)NC(C)(C)C)c(F)c([N+](=O)[O-])c2c(=O)c(C(=O)O)cn(C3CC3)c12` (centres undefined), for which the minimum inhibitory concentration (MIC) was 2.82 µM (≈ 1.56 µg/mL).
The compound `COc1c(N2CCSCC2)c(F)c([N+](=O)[O-])c2c(=O)c(C(=O)O)cn(C3CC3)c12` registered a minimum inhibitory concentration (MIC) of 1.84 µM (≈ 0.779 µg/mL).
In turn, `COc1c(N2CCn3cc(C(=O)O)nc3C2)c(F)c([N+](=O)[O-])c2c(=O)c(C(=O)O)cn(C3CC3)c12` gave a minimum inhibitory concentration (MIC) of 1.6 µM (≈ 0.78 µg/mL).
On to `COc1c(N2CCC3(CC2)OCCO3)c(F)c([N+](=O)[O-])c2c(=O)c(C(=O)O)cn(C3CC3)c12`, for which the minimal inhibitory concentration (MIC) worked out at 0.41 µM (≈ 0.19 µg/mL).
On to `CCN(CC)C(=O)C1CCCN(c2c(F)c([N+](=O)[O-])c3c(=O)c(C(=O)O)cn(C4CC4)c3c2OC)C1` (centres undefined), for which the MIC was 1.55 µM (≈ 0.782 µg/mL).
`NNC(=O)c1ccncc1` [ISONIAZID] displayed an MIC of 45.6 µM (≈ 6.25 µg/mL).
The value for `COc1c(N2CCC3(CC2)OCCO3)c(F)cc2c(=O)c(C(=O)O)cn(C3CC3)c12` was 1.86 µM (≈ 0.778 µg/mL); that for `COc1ccc(CC2C3=C(CCCC3)CCN2c2c(F)c([N+](=O)[O-])c3c(=O)c(C(=O)O)cn(C4CC4)c3c2OC)cc1` (centres undefined) was 0.33 µM (≈ 0.191 µg/mL).
`COc1c(N2CCN(C)C(c3ccccc3)C2)c(F)c([N+](=O)[O-])c2c(=O)c(C(=O)O)cn(C3CC3)c12` (centres undefined) had an MIC of 3.14 µM (≈ 1.56 µg/mL).
`COc1c(N2CCN(C(c3ccccc3)c3ccc(Cl)cc3)CC2)c(F)c([N+](=O)[O-])c2c(=O)c(C(=O)O)cn(C3CC3)c12` (centres undefined) gave an MIC of 1.28 µM (≈ 0.777 µg/mL).
The compound `COc1c(N2CCNC(C)C2)c(F)cc2c(=O)c(C(=O)O)cn(C3CC3)c12` (centres undefined) [GATIFLOXACIN] registered a minimum inhibitory concentration (MIC) of 8.34 µM (≈ 3.13 µg/mL).
As to `COc1c(N2CCN(C(=O)C3COc4ccccc4O3)CC2)c(F)cc2c(=O)c(C(=O)O)cn(C3CC3)c12` (centres undefined), the MIC was found to be 0.74 µM (≈ 0.387 µg/mL).
`CCN(CC)C(=O)C1CCCN(c2c(F)cc3c(=O)c(C(=O)O)cn(C4CC4)c3c2OC)C1` (centres undefined) returned an MIC of 3.39 µM (≈ 1.56 µg/mL).
The value for `COc1c(N2CCn3cc(C(=O)O)nc3C2)c(F)cc2c(=O)c(C(=O)O)cn(C3CC3)c12` was 1.76 µM (≈ 0.779 µg/mL); that for `COc1c(N2COCC2(C)C)c(F)c([N+](=O)[O-])c2c(=O)c(C(=O)O)cn(C3CC3)c12` was 0.93 µM (≈ 0.392 µg/mL).
